The results in this text go back to ChEMBL document CHEMBL1649536, “First report of plasmid-mediated quinolone resistance determinant qnrS1 in an Escherichia coli strain of animal origin in Italy” (2009).

≈ marks a conversion by molar mass, not a printed value. Bounds are passed on as bounds.

Usually MIC stands for the lowest concentration that inhibits growth of the organism. High values mean a less susceptible organism, low ones a more susceptible organism.

Common to all, as to type: functional
Test [1] relates to Escherichia coli. In words: Antibacterial activity against Escherichia coli 3963 by Etest method. An outline of the steps: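 Strain 3963 is an E. coli poultry isolate of phylogenetic group D and multilocus sequence type 398. It was picked from 73 poultry isolates with ciprofloxacin MICs of ≥0.125 μg/ml. Resistance categories were assigned by published interpretive criteria.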

The subject of test [2] is Escherichia coli. In words: Antibacterial activity against quinolone-resistant Escherichia coli TOP10-3963 transformant harboring qnrS1 gene by Etest method. The essentials: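 The transformant was made by extracting plasmid DNA from strain 3963 and transforming competent E. coli TOP10. Transformants were selected on LB agar containing 0.06 μg/ml ciprofloxacin and carried both qnrS1 and blaTEM-1.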

The subject of test [3] is Escherichia coli. In words: Antibacterial activity against Escherichia coli TOP10 by Etest method.

For the compound `CC1(C)S[C@@H]2[C@H](NC(=O)[C@H](N)c3ccccc3)C(=O)N2[C@H]1C(=O)O` [AMPICILLIN], the MIC is no less than 256 µg/mL against Escherichia coli [1], no less than 256 µg/mL with Escherichia coli [2] and 6 µg/mL (≈ 17.2 µM) against Escherichia coli [3].

With `CO/N=C(\C(=O)N[C@@H]1C(=O)N2C(C(=O)O)=C(COC(C)=O)CS[C@H]12)c1csc(N)n1` [CEFOTAXIME], the values for the MIC in the test with Escherichia coli [1], against Escherichia coli [2] and in the test with Escherichia coli [3] were 0.047 µg/mL (≈ 0.103 µM), 0.064 µg/mL (≈ 0.141 µM) and 0.064 µg/mL (≈ 0.141 µM), respectively.

On to `CO/N=C(\C(=O)N[C@@H]1C(=O)N2C(C(=O)O)=C(CSc3nc(=O)c(O)nn3C)CS[C@H]12)c1csc(N)n1` [CEFTRIAXONE], for which the figures for the MIC against Escherichia coli [1], in the test with Escherichia coli [2] and against Escherichia coli [3] were 0.032 µg/mL (≈ 0.0577 µM), 0.094 µg/mL (≈ 0.169 µM) and 0.064 µg/mL (≈ 0.115 µM), respectively.

For `O=C(O)c1cn(C2CC2)c2cc(N3CCNCC3)c(F)cc2c1=O` [CIPROFLOXACIN], the MIC against Escherichia coli [1] was determined as 0.38 µg/mL (≈ 1.15 µM).

Turning to `CCN1CCN(c2cc3c(cc2F)c(=O)c(C(=O)O)cn3C2CC2)CC1` [ENROFLOXACIN], the values for the MIC against Escherichia coli [1], with Escherichia coli [2] and against Escherichia coli [3] were 2 µg/mL (≈ 5.56 µM), 0.5 µg/mL (≈ 1.39 µM) and 0.08 µg/mL (≈ 0.223 µM), respectively.

With `C[C@H]1COc2c(N3CCN(C)CC3)c(F)cc3c(=O)c(C(=O)O)cn1c23.C[C@H]1COc2c(N3CCN(C)CC3)c(F)cc3c(=O)c(C(=O)O)cn1c23.O` [LEVOFLOXACIN], the MIC against Escherichia coli [2] came to 0.25 µg/mL; against Escherichia coli [3] it was 0.006 µg/mL.

On to `CCn1cc(C(=O)O)c(=O)c2ccc(C)nc21` [NALIDIXIC ACID], for which the values for the MIC in the test on Escherichia coli [1], against Escherichia coli [2] and with Escherichia coli [3] were 16 µg/mL (≈ 68.9 µM), 6 µg/mL (≈ 25.8 µM) and 2 µg/mL (≈ 8.61 µM), respectively.
